What was measured:
Assay type in all cases: functional
[1] = test system: Candida albicans; assay: Antifungal activity against Candida albicans ATCC 90028 at 0.0313 ug/ml after 18 hrs relative to control
[2] = test system: Candida albicans; assay: Antifungal activity against Candida albicans ATCC 90028 at 0.0313 ug/ml after 48 hrs relative to control
[3] = test system: Candida albicans; assay: Antifungal activity against Candida albicans ATCC 90028 at 2 ug/ml after 18 hrs relative to control
Method in brief: (§1)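 Planktonic broth microdilution per M27-A3 in MOPS-buffered RPMI 1640 (pH 7.0), final inoculum 1.8×10^3 cells/mL, compounds 0.0313–16 µg/mL from 1600 µg/mL stocks in ethanol or DMSO. Incubated at 35°C without agitation; OD405 read at 18 and 48 h. % inhibition was derived from test, sterility (no inoculum) and solvent growth-control wells. Amphotericin B at 0.5 µg/mL served as the 100% control.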

[4] = test system: Candida albicans; assay: Antifungal activity against Candida albicans ATCC 90028 at 8 ug/ml after 48 hrs relative to control; method in brief: as §1
[5] = test system: Candida albicans; assay: Antifungal activity against Candida albicans ATCC 90028 at 0.125 ug/ml after 18 hrs relative to control; method in brief: as §1
[6] = test system: Candida albicans; assay: Antifungal activity against Candida albicans ATCC 90028 at 0.5 ug/ml after 48 hrs relative to control; method in brief: as §1
[7] = test system: Candida albicans; assay: Antifungal activity against Candida albicans ATCC 90028 at 0.0625 ug/ml after 48 hrs relative to control; method in brief: as §1
[8] = test system: Candida albicans; assay: Antifungal activity against Candida albicans ATCC 90028 at 16 ug/ml after 48 hrs relative to control; method in brief: as §1
[9] = test system: Candida albicans; assay: Antifungal activity against Candida albicans ATCC 90028 at 0.25 ug/ml after 18 hrs relative to control
Method in brief: (§2)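 Fluconazole (water stock, diluted in RPMI 1640) tested by CLSI M27-A3 broth microdilution against C. albicans ATCC 90028. Inoculum 1.8×10^3 cells/mL in RPMI 1640 buffered with MOPS, pH 7.0. Incubation at 35°C without agitation, read at 18 and 48 h. Growth by OD405 and visually; inhibition % calculated against solvent growth-control wells after subtracting sterility-control wells.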

[10] = test system: Candida albicans; assay: Antifungal activity against Candida albicans ATCC 90028 at 1 ug/ml after 48 hrs relative to control; method in brief: as §1
[11] = test system: Candida albicans; assay: Antifungal activity against Candida albicans ATCC 90028 at 16 ug/ml after 18 hrs relative to control; method in brief: as §1
[12] = test system: Candida albicans; assay: Antifungal activity against Candida albicans ATCC 90028 at 0.5 ug/ml after 18 hrs relative to control; method in brief: as §1
[13] = test system: Candida albicans; assay: Antifungal activity against Candida albicans ATCC 90028 at 0.25 ug/ml after 48 hrs relative to control; method in brief: as §2
[14] = test system: Candida albicans; assay: Antifungal activity against Candida albicans ATCC 90028 at 4 ug/ml after 18 hrs relative to control; method in brief: as §1
[15] = test system: Candida albicans; assay: Antifungal activity against Candida albicans ATCC 90028 at 0.0625 ug/ml after 18 hrs relative to control
[16] = test system: Candida albicans; assay: Antifungal activity against Candida albicans ATCC 90028 at 4 ug/ml after 48 hrs relative to control; method in brief: as §1
[17] = test system: Candida albicans; assay: Antifungal activity against Candida albicans ATCC 90028 at 2 ug/ml after 48 hrs relative to control; method in brief: as §1
[18] = test system: Candida albicans; assay: Antifungal activity against Candida albicans ATCC 90028 at 1 ug/ml after 18 hrs relative to control; method in brief: as §1
[19] = test system: Candida albicans; assay: Fungicidal activity against Candida albicans ATCC 90028 at 16 ug/ml after 48 hrs by M27-A3 microdilution method
Method in brief: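 After 48 h at 35°C in M27-A3 microdilution plates (compound at 16 µg/mL), 50 µL aliquots from treated and solvent-control wells were diluted 10^4 in PBS and plated on drug-free Sabouraud dextrose agar, then incubated 48 h at 35°C. Reduction R = lg CFU/mL control − lg CFU/mL treated; R ≥ 3 defined as fungicidal.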

[20] = test system: Candida albicans; assay: Antifungal activity against Candida albicans ATCC 90028 at 0.125 ug/ml after 48 hrs relative to control; method in brief: as §1
[21] = test system: Candida albicans; assay: Antifungal activity against Candida albicans ATCC 90028 at 8 ug/ml after 18 hrs relative to control; method in brief: as §1

| Structure (SMILES) | Activity [1] | Activity [2] | Activity [3] | Activity [4] | Activity [5] | Activity [6] | Activity [7] | Activity [8] | Activity [9] | Activity [10] | Activity [11] | Activity [12] | Activity [13] | Activity [14] | Activity [15] | Activity [16] | Activity [17] | Activity [18] | Activity [19] | Activity [20] | also measured |
| --- | --- | --- | --- | --- | --- | --- | --- | --- | --- | --- | --- | --- | --- | --- | --- | --- | --- | --- | --- | --- | --- |
| CCOC(=O)CCn1nnc(-c2ccc(C)cc2)n1 | 99.31% | 98.81% | 98.19% | 99.14% | 99.76% | 99.16% | 98.79% | 99.37% | 98.38% | 96.34% | 99.98% | 99.07% | 98.95% | 98.99% | 99.51% | 98.95% | 98.95% | 45.15% | -0.23 log10CFU/ml | 98.72% | Activity [21]: 99.61% |
| c1ccc(-c2nnn(CCCN3CCOCC3)n2)cc1 | 94.63% | 98.98% | 85.92% | 98.82% | 99.81% | 99.59% | 99.55% | 99.31% | 99.96% | 98.87% | 97.02% | 99.52% | 99.13% | 99.64% | 99.93% | 99.15% | 98.84% | 80.42% | -0.34 log10CFU/ml | 97.95% | Activity [21]: 99.94% |
| ClCCCn1nnc(-c2ccccc2)n1 | 99.51% | 99.38% | 99.25% | 99.63% | 99.65% | 99.16% | 99.76% | 99.22% | 98.55% | 97.6% | 99.36% | 99.1% | 99.16% | 99.53% | 99.99% | 99.29% | 99.57% | 62.02% | -0.23 log10CFU/ml | 99.19% | Activity [21]: 99.54% |
| CCOC(=O)CCn1nnnc1-c1ccc(C)cc1 | 99.74% | 99.34% | 89.93% | 98.86% | 99.61% | 99.08% | 99.11% | 98.82% | 95.87% | 99.04% | 98.97% | 98.88% | 98.72% | 99.94% | 99.59% | 99.01% | 97.05% | 98.46% | -0.54 log10CFU/ml | 98.94% | Activity [21]: 98.51% |
| CCOC(=O)CCn1nnc(-c2ccccc2Cl)n1 | 97.51% | 99.27% | 99.98% | 98.84% | 99.97% | 98.84% | 98.78% | 98.83% | 99.86% | 98.86% | 100% | 96.86% | 99.09% | 100% | 99.86% | 99.05% | 99.41% | 99.38% | 0.19 log10CFU/ml | 98.82% | Activity [21]: 99.23% |
| Cc1ccc(-c2nnn(CCCCl)n2)cc1 | 98.95% | 98.94% | 98.39% | 99.08% | 98.66% | 98.95% | 99.12% | 98.26% | 99.45% | 98.65% | 98.46% | 97.59% | 98.79% | 99.63% | 99.06% | 98.84% | 98.87% | 99.6% | 0.65 log10CFU/ml | 98.92% | Activity [21]: 99.06% |
| ClCCCn1nnnc1-c1ccccc1 | 99.65% | 99.02% | 95.82% | 98.81% | 98.12% | 98.82% | 99.12% | 99.05% | 94.68% | 98.8% | 98.95% | 97.53% | 98.19% | 98.66% | 99.45% | 98.9% | 97.23% | 96.69% | -0.18 log10CFU/ml | 99.16% | Activity [21]: 98.57% |
| ClCCCn1nnc(-c2ccc(Cl)cc2)n1 | 96.23% | 99% | 99.22% | 98.75% | 99.94% | 98.74% | 98.83% | 98.74% | 99.99% | 99.1% | 100% | 96.41% | 99.04% | 99.02% | 99.94% | 98.93% | 99.24% | 91.33% | 0.26 log10CFU/ml | 98.9% | Activity [21]: 98.47% |
| Clc1ccc(-c2nnn(CCCN3CCOCC3)n2)cc1 | 97.92% | 99.12% | 98.31% | 98.81% | 99.95% | 99.32% | 99.28% | 99.35% | 99.91% | 99.36% | 100% | 92.34% | 99.24% | 98.1% | 100% | 98.97% | 99.61% | 98.79% | 0.34 log10CFU/ml | 98.92% | Activity [21]: 96.3% |
| CCOC(=O)CCn1nnnc1-c1ccccc1 | 99.69% | 99.23% | 90.79% | 99.02% | 99.99% | 98.96% | 99.26% | 98.96% | 95.76% | 98.87% | 99.13% | 98.87% | 98.01% | 98.44% | 99.37% | 98.91% | 97.06% | 95.93% | 0.16 log10CFU/ml | 99.01% | Activity [21]: 99.4% |
| CCOC(=O)CCn1nnc(-c2ccc(Cl)cc2)n1 | 99.32% | 99.14% | 99.74% | 98.86% | 99.92% | 99% | 98.8% | 98.78% | 99.95% | 98.78% | 100% | 98.32% | 98.87% | 99.85% | 99.88% | 99.07% | 99.12% | 84.36% | 0.29 log10CFU/ml | 98.85% | Activity [21]: 97.97% |

From ChEMBL document CHEMBL4145471, “New 1,5 and 2,5-disubstituted tetrazoles-dependent activity towards surface barrier of Candida albicans” (Eur J Med Chem, 2018)
